UPR CHOP act: apoptotic UPR (CHOP) activation; CHO-CHOP luciferase reporter, luminescence; percent of tunicamycin response over DMSO baseline; activation, % at 10 µM; 0.34% of 330,000 active;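 active = at 10 µM dose, activation of 40% or more, normalized to positive control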;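 note: 100% = tunicamycin at 10 µg/mL and 0% = DMSO alone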
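assay system = CHO CHOP reporter cells | amount = 500 CHO-CHOP cells per well | buffer or medium = F12 with 10% FBS | incubation = 16-18 h cell attachment, then 6 h compound exposure, 37 °C | detection = luminescence read with Steady-Glo | read-out = percent activation relative to tunicamycin control | controls = tunicamycin high control, DMSO low control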
CHOP inh: inhibitors of CHOP induction in ER stress response; CHO-K1 CHOP-promoter luciferase, tunicamycin-induced, 15-18 h; inhibition, % at 10 µM; 3.8% of 220,000 active;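 active = compounds that reduced the stress-induced luciferase reporter signal by more than about 70% of percent inhibition, limit read from the data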;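 note: 0% = tunicamycin plus vehicle and 100% = wells without tunicamycin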
Dynein cargo inh: blocks dynein driven cargo transport along microtubules; AID 1381; 0.47% of 220,000 active; z-score, hits read low; 3617.4 mouse cells, GR-EGFP nuclear translocation imaging; test concentration mostly 20 µM; stimulated with dexamethasone, 1 µM; hits give low values;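 active = plate z-score of nuclear minus cytoplasmic receptor signal below a set negative limit, without overly bright fluorescence or cell loss, cut at about -3.5 in these data, passing the limit was not always enough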;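 note: z-score of nuclear minus cytoplasmic ring GR-EGFP intensity difference per well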
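Buffer or medium: tet-free medium with charcoal-stripped serum / Also added: dexamethasone agonist, 1.0 µM final, for 30 min / Timing: induction 48 h, compound 1 h, agonist 30 min / Measured by: high-content fluorescence imaging after fixation / Read-out: nuclear-to-cytoplasmic GR-EGFP distribution per well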
Lmaj promast: inhibitors of Leishmania major promastigote growth. Leishmania major promastigotes, resazurin fluorescence viability. inhibition, % at 10 µM. 9% of 200,000 active. AID 1063; in the data active = inhibition above about 50%;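 note: promastigotes grown with compound for 44 hours at 28 °C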
UPR XBP1 act: adaptive UPR (XBP1) activation. CHO-XBP1 luciferase reporter, IRE1-XBP1 UPR activation, luminescence; percent of tunicamycin response, DMSO as zero. activation, % at 20 µM. 0.33% of 330,000 active. AID 463104;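 active = versus positive control, 20 µM dose yields 30% or more activation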;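 note: 100% = tunicamycin at 10 µg/mL and 0% = DMSO only wells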
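incubation = overnight seeding at 37 °C, 6 h compound treatment at 37 °C | assay system = CHO-XBP1 cells stably carrying IRE1-XBP1-driven luciferase reporter | input = 1000 cells per well | detection = luciferase luminescence | dosing = single point, 20 µM final compound, 1% DMSO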
T cruzi inh: T. cruzi replication inhibition | T. cruzi beta-gal in NIH3T3, luminescence, 90 h | 1.4% of 300,000 active | AID 1885 | inhibition, % (concentration not given with the values);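 active = mean inhibition across valid replicates above about 55%, limit read from the data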;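 note: signal also drops with host cell toxicity which is not excluded here; 0% = plate median of DMSO wells and 100% = zero luminescence signal; higher percent means less beta-gal luminescence so fewer parasites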
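System: mouse NIH/3T3 fibroblasts infected with β-gal-expressing T. cruzi Tulahuen C4 / Input: NIH/3T3 cells, 5,000 per well / Buffer or medium: Low-serum DMEM with 2% FBS / Probe or stimulus: 5000 reporter trypomastigotes per well / Schedule: ≥90 h infection period, 3 h prior cell attachment / Measured by: GalScreen luminescence, 60 min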
Lmaj promast 1uM: L. major promastigote growth inhibition, 1 uM repeat; 13% of 1,100 active; inhibition, % at 1 µM; shares compounds with Lmaj promast; AID 1258; resazurin fluorescence, 48 h;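 active = inhibition above about 50% in both repeat tests, limit read from the data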
* = called active by the depositor. The entries come from a sample that favours hits as a whole.

Cc1cc(C)c(C(=O)c2ccc(C(=O)N(C(C)C)C(C)C)cc2)c(C)c1 was read as UPR CHOP act -1, CHOP inh 94*, Dynein cargo inh -0.72, Lmaj promast 86*, UPR XBP1 act -2, T cruzi inh 20 and Lmaj promast 1uM -11.
For CCOc1ccc(N2CC(C(=O)Nc3ccccc3C(=O)N3CCOCC3)CC2=O)cc1 (stereo unspecified) the results were UPR CHOP act 2, UPR XBP1 act -1 and T cruzi inh -2.
O=C(NCCC(c1ccccc1)c1ccccc1)c1ccc(Br)o1 was read as UPR CHOP act 0, CHOP inh 24, Dynein cargo inh -0.056, Lmaj promast 59*, UPR XBP1 act -3, T cruzi inh 23 and Lmaj promast 1uM -2.
For CCOc1ccc(NC(=O)NN2C(C)CCCC2C)cc1 (stereo unspecified) the results were UPR CHOP act -1, UPR XBP1 act -5 and T cruzi inh -1.
`CCOC(=O)Cc1cc(-c2ccc(F)cc2)nc2ccc3ccccc3c12` gave CHOP inh 20, Dynein cargo inh 0.18, Lmaj promast 68*, T cruzi inh 25 and Lmaj promast 1uM 7.
For O=C(/C=C1\NC2(CCCC2)Cc2ccccc21)N1CCOCC1 the results were UPR CHOP act -1, CHOP inh 9, Dynein cargo inh -1.1, Lmaj promast 88*, UPR XBP1 act -1, T cruzi inh -9 and Lmaj promast 1uM -2.
`CCOC(=O)c1c(C)[nH]c(N=Nc2ccccc2C)c1C` gave UPR CHOP act 4, CHOP inh 48, Dynein cargo inh -0.76, Lmaj promast 72*, UPR XBP1 act 1, T cruzi inh 34 and Lmaj promast 1uM -6.
Screening CC(C)CCC(C)N=Cc1c(O)n(Cc2ccccc2)c(=O)c2ccccc12 (stereo unspecified) returned UPR CHOP act 3, CHOP inh 25, Dynein cargo inh 0.16, Lmaj promast 62*, UPR XBP1 act 1, T cruzi inh 39 and Lmaj promast 1uM -2.
Screening Nc1nc(N2CCN(c3cccc(Cl)c3)CC2)n[nH]1 returned UPR CHOP act 1, CHOP inh 0, Dynein cargo inh -1.2, Lmaj promast 0, UPR XBP1 act 1 and T cruzi inh 7.
Screening CNc1oc(-c2cccc3ccccc23)nc1C#N returned UPR CHOP act 4, CHOP inh 41, Dynein cargo inh -0.32, Lmaj promast -4, UPR XBP1 act 9 and T cruzi inh 1.
O=C(CSCc1cccc(Cl)c1)Nc1ccccc1-c1ccccc1 was read as UPR CHOP act -1, CHOP inh 62, Dynein cargo inh 0.45, Lmaj promast 87*, UPR XBP1 act -7 and T cruzi inh 6.
`COc1ccccc1NC(=O)C1CCCN(S(=O)(=O)c2c(C)noc2C)C1` (stereo unspecified) gave UPR CHOP act 1, UPR XBP1 act -4 and T cruzi inh 4.
Screening O=C(/C=C/c1ccc(O)cc1)c1ccccc1 returned UPR CHOP act 4, CHOP inh -22, Dynein cargo inh -1, UPR XBP1 act 0 and T cruzi inh -1.
CCOC(=O)c1c(NC(=O)C2C3CCC(O3)C2C(=O)O)sc2c1CCC(CC)C2 (stereo unspecified) was read as UPR CHOP act 1, CHOP inh -12, Dynein cargo inh 2, Lmaj promast -8, UPR XBP1 act -2 and T cruzi inh 3.
Screening Cc1cc(CN(C)C(=O)c2ccc(OC3CCN(CCc4ccccc4)CC3)cc2)on1 returned UPR CHOP act 2, UPR XBP1 act -2 and T cruzi inh 4.
Screening COc1cc(S(=O)(=O)N2CCOCC2)ccc1NC(=O)COC(=O)c1cc(OC)c(OC)c(OC)c1 returned UPR CHOP act -2 and UPR XBP1 act 1.
`Cc1ccc(OCc2nnc(NC(=O)Cc3cccs3)s2)cc1` gave UPR CHOP act -3, CHOP inh 65, Dynein cargo inh -0.5, Lmaj promast -9, UPR XBP1 act 3 and T cruzi inh 0.
For NS(=O)(=O)c1ccc(CCNCc2ccccc2OCc2ccc(Cl)cc2)cc1 the results were UPR CHOP act -1, UPR XBP1 act 2 and T cruzi inh 16.
`O=C(NC1CC1)c1cccc(Nc2ccc(-c3ccc4c(c3)OCCO4)nn2)c1` gave UPR CHOP act 1, CHOP inh 3, Dynein cargo inh -0.044, Lmaj promast 50*, UPR XBP1 act 6, T cruzi inh 5 and Lmaj promast 1uM -15.
`Cc1ccccc1C(=O)Nc1ccc(S(=O)(=O)N2CCOCC2)cc1` gave UPR CHOP act 0, UPR XBP1 act -2 and T cruzi inh -3.
For Cc1cccc(-c2cc3c(N=O)c4ccccc4c-3n[nH]2)c1 the results were UPR CHOP act 0, CHOP inh 85*, Dynein cargo inh 0.27, Lmaj promast 64*, UPR XBP1 act 2, T cruzi inh 62* and Lmaj promast 1uM 53*.
For Cc1ccc2oc(C(=O)N3CCN(CC(=O)NC(C)C)CC3)c(C)c2c1 the results were UPR CHOP act 2, UPR XBP1 act -3 and T cruzi inh 4.
Screening CCN(CC)c1ccc(/C=N/NC(=O)c2cccc(S(=O)(=O)N3CCOCC3)c2)c(O)c1 returned UPR CHOP act -3, CHOP inh 53, Dynein cargo inh 0.52, Lmaj promast 100*, UPR XBP1 act 0, T cruzi inh 65* and Lmaj promast 1uM -31.
Oc1c(Cl)cc(Cl)cc1/C=C/c1ccc2cccc(O)c2n1 was read as UPR CHOP act -1, CHOP inh 18, Dynein cargo inh 0.61, Lmaj promast 46, UPR XBP1 act 3 and T cruzi inh -41.
`COc1ccc(C(=O)NC(=S)NNC(=O)c2cnccn2)cc1` gave UPR CHOP act 0, CHOP inh 39, Dynein cargo inh -0.73, Lmaj promast 100*, UPR XBP1 act 1, T cruzi inh 22 and Lmaj promast 1uM 6.
For CCOC(=O)/C(=C/c1c(C)n(C)c2ccc([N+](=O)[O-])cc12)C(C)=O the results were UPR CHOP act 2, CHOP inh 6, Dynein cargo inh -3.3, Lmaj promast 83*, UPR XBP1 act -1, T cruzi inh -25 and Lmaj promast 1uM 22.

Screens as filed in PubChem BioAssay.
